Experimental data published in ChEMBL document CHEMBL2176968, “Identification of less lipophilic riminophenazine derivatives for the treatment of drug-resistant tuberculosis” (J Med Chem, 2012).

Key:
Mus musculus = experiment: Toxicity in BALB/c mouse infected with multi-drug resistant Mycobacterium tuberculosis isolate 040 assessed as skin discoloration at 20 mg/kg, po qd administered 5 days per week during acute phase of infection measured after 20 days; format: organism-based; design: dose 20 mg/kg, route oral; details: in vivo, 480 h
In short: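 Mice were infected by aerosol and then dosed by gavage at 20 mg/kg in 0.5% CMC, 5 days per week, from day 10 to day 30. During treatment, discoloration of ears, internal organs and fat tissue was scored visually and ranked by color intensity.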

[1] = test system: Mycobacterium tuberculosis; experiment: Antitubercular activity against multi-drug resistant Mycobacterium tuberculosis isolate 040 infected in BALB/c mouse assessed as reduction in lung bacterial load at 20 mg/kg, po qd administered 5 days per week during acute phase of infection measured after 20 days relative to untreated control; format: functional
In short: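 Infection was by aerosol, depositing 50-100 bacilli per lung. Dosing began on day 10 and ran to day 30, 5 days per week, with compound in 0.5% CMC by gavage. Groups had 5-6 treated mice and 7-10 CMC-treated controls. The day after the last dose, lung homogenates were plated on supplemented 7H11 agar in duplicate for 2-3 weeks at 37°C. Results are log10 CFU per lung; means were compared by Student's t test.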

Structure (SMILES)	Activity (Mus musculus)	log10cfu [1]
CC(C)/N=c1\cc2n(-c3ccc(Cl)cc3)c3ccccc3nc-2cc1Nc1ccc(Cl)cc1 [CLOFAZIMINE]	Toxic	3.54
COc1ncccc1Nc1cc2nc3ccccc3n(-c3ccc(F)cc3)c-2c/c1=N\C1CCC(OC)CC1 (centres undefined)	Toxic	4.35
COc1ncccc1Nc1cc2nc3ccccc3n(-c3ccc(Cl)cc3)c-2c/c1=N\C1CCC(OC)CC1 (centres undefined)	Non-toxic	4.04
COc1ncccc1Nc1cc2nc3ccccc3n(-c3ccc(F)cc3)c-2c/c1=N\C(C)C	Toxic	3.91
COc1ncccc1Nc1cc2nc3ccccc3n(-c3ccc(Cl)cc3)c-2c/c1=N\C1CCOCC1	Non-toxic	4.81
COC1CCC(/N=c2\cc3n(-c4ccc(Cl)cc4)c4ccccc4nc-3cc2Nc2ccc(C)nc2)CC1 (centres undefined)	Non-toxic	3.25
COc1ncccc1Nc1cc2nc3ccccc3n(-c3ccc(OC(F)(F)F)cc3)c-2c/c1=N\C1CCC(OC)CC1 (centres undefined)	Non-toxic	4.67
